Laboratory results reported in ChEMBL document CHEMBL1139212, “Indole alkaloids from three species of the Ervatamia genus: E. officinalis, E. divaricata, and E. divaricata Gouyahua” (J Nat Prod, 2007).
pIC50: −log10 of the molar value.

What was measured:
P388 = assay: Cytotoxicity against murine P388 cells by MTT method; assay type: functional, cell-based; details: Mus musculus
Procedure, shortened: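 In vitro growth inhibition of P-388 murine leukemia cells, read by MTT reduction; pseudolaric acid B served as positive control.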

A549 = assay: Cytotoxicity against human A549 cells by SRB method; assay type: functional, cell-based
Procedure, shortened: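 In vitro growth inhibition of A-549 human lung carcinoma cells, read by sulforhodamine B staining; pseudolaric acid B served as positive control.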

SMILES	pIC50 (P388)	pIC50 (A549)
CC[C@H]1C[C@@H]2C[C@H]3c4[nH]c5cc([C@@H]6C[C@H]7C(C(=O)OC)[C@@H](Cc8c6[nH]c6ccccc86)N(C)C[C@H]7CC)c(OC)cc5c4CCN(C2)[C@@H]13 (stereo partly specified)	6.08	5.96
C/C=C1/CN(C)[C@@H]2Cc3c([nH]c4ccccc34)[C@H](c3cc4[nH]c5c(c4cc3OC)CCN3C[C@@H]4C[C@H](CC)[C@H]3[C@H]5C4)C[C@H]1C2C(=O)OC (stereo partly specified)	6.96	6.28
CC[C@H]1C[C@@H]2C[C@H]3c4[nH]c5cc([C@@H]6C[C@H]7C(C(=O)OC)[C@@H](Cc8c6[nH]c6ccccc86)N(C)C[C@H]7CC)ccc5c4CCN(C2)[C@@H]13 (stereo partly specified)	6.37	6.59
CC[C@@]12C=CCN3CC[C@]4(C(=C(C(=O)OC)C1)Nc1cc5c(cc14)[C@H]1[C@@H](O5)[C@H](O)[C@]4(CC)CC(C(=O)OC)=C5Nc6c(cc(O)c(OC)c6OC)[C@@]56CCN1[C@H]46)[C@H]32 [CONOPHYLLIDINE]	7.60	7.36
CC[C@H]1C[C@H]2CN3CCc4c([nH]c5cc([C@@H]6C[C@H]7C(C(=O)OC)[C@@H](Cc8c6[nH]c6ccccc86)N(C)C[C@H]7CC)c(OC)cc45)[C@](C(=O)OC)(C2)[C@H]13 (stereo partly specified) [ERVADIVARICATINE B]	6.44	6.37
COC(=O)C1=CC[C@@]23CC[C@@H]([C@@](C)(/C=C/C=C(\C)C(=O)O)OC2=O)[C@@]3(OC(C)=O)CC1 [PSEUDOLARIC ACID B]	5.43	
